{"source": "ChEMBL document CHEMBL1629639", "about": "“Selectivity of TMC207 towards mycobacterial ATP synthase compared with that towards the eukaryotic homologue” (Antimicrob Agents Chemother, 2009)", "key": {"[1]": {"tested_on": "OVCAR-3", "experiment": "Inhibition of ATP synthase mediated ATP production in human OVCAR3 cells at 200 uM", "assay_type": "cell-based", "outline": "(§1)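 OVCAR3 cells were grown in DMEM with 10% FBS and penicillin-streptomycin. Isolated mitochondria (250 μg/ml) and sonicated submitochondrial particles without outer membrane (150 μg/ml) were incubated 1 h at 25°C with compound and an ADP-regenerating system. ATP formed was quantified spectrophotometrically from glucose-6-phosphate oxidation with NADP+. Controls were DCCD 5 μM and oligomycin 1 μM.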"}, "[2]": {"species": "Mus musculus", "experiment": "Inhibition of ATP synthase in M18 mouse liver mitochondria assessed as effect on oxygen consumption at 175 uM", "outline": "(§2)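 Mitochondria freshly isolated from M18 mouse liver or bovine heart. Oxygen was read by Clark electrode at 37°C in 20 mM Tris-HCl pH 7.3, 85 mM KCl, 5 mM KH2PO4, 2.3 mM MgCl2, 25 mM creatine and 25 mM phosphocreatine, with an ADP-regenerating system. Succinate energised the membrane; rotenone blocked complex I. Inhibition was taken as the fall in state III O2 rate. Oligomycin 0.6 μM served as control. Mean±SD of three independent experiments.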"}, "[3]": {"target": "T1, Putative uncharacterized protein atpE (Mycolicibacterium smegmatis, UniProt Q5TIX5)", "T1 sequence (Q5TIX5 whole entry)": "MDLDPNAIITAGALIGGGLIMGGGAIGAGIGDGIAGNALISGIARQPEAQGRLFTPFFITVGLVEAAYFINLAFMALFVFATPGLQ", "experiment": "Inhibition of Mycobacterium smegmatis MC2 155 ATP synthase subunit c-mediated ATP production at 100 nM", "outline": "(§3)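 Inverted membrane vesicles from M. smegmatis mc²155 incubated with compound at 25°C for 1 h with an ADP-regenerating system. ATP formed was quantified spectrophotometrically by following glucose-6-phosphate oxidation with NADP+. Controls were DCCD (100 μM) and oligomycin (1 μM). IC50 taken from the concentration-response of ATP synthesis.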"}, "[4]": {"tested_on": "OVCAR-3", "experiment": "Inhibition of ATP synthase mediated ATP production in human OVCAR3 cells", "assay_type": "cell-based", "outline": "as §1"}, "[5]": {"tested_on": "OVCAR-3", "experiment": "Inhibition of ATP synthase mediated ATP production in human OVCAR3 cells at 5 uM", "assay_type": "cell-based", "outline": "as §1"}, "[6]": {"species": "Bos taurus", "experiment": "Inhibition of ATP synthase in bovine heart mitochondria assessed as effect on oxygen consumption at 175 uM", "outline": "as §2"}, "[7]": {"target": "T1, Putative uncharacterized protein atpE", "experiment": "Inhibition of Mycobacterium smegmatis MC2 155 ATP synthase subunit c-mediated ATP production", "outline": "as §3"}, "[8]": {"tested_on": "OVCAR-3", "experiment": "Inhibition of ATP synthase mediated ATP production in human OVCAR3 cells at 1 uM", "assay_type": "cell-based", "outline": "as §1"}, "[9]": {"tested_on": "Mycolicibacterium smegmatis", "experiment": "Antimicrobial activity against Mycobacterium smegmatis", "assay_type": "functional"}, "[10]": {"species": "Bos taurus", "experiment": "Inhibition of ATP synthase in bovine heart mitochondria assessed as inhibition of oxygen consumption", "settings": "concentration not given here", "outline": "as §2"}, "[11]": {"experiment": "Inhibition of human ATP synthase mediated ATP production at 100 nM", "outline": "as §1"}, "[12]": {"tested_on": "Mycobacterium tuberculosis", "experiment": "Antimicrobial activity against Mycobacterium tuberculosis", "assay_type": "functional"}, "[13]": {"species": "Mus musculus", "experiment": "Inhibition of ATP synthase in M18 mouse liver mitochondria assessed as inhibition of oxygen consumption", "outline": "as §2"}}, "note": "Active and inactive are the calls of the source. The rule behind the calls is not given here.", "data": [{"smiles": "COc1nc2ccc(Br)cc2cc1[C@@H](c1ccccc1)[C@@](O)(CCN(C)C)c1cccc2ccccc12", "note": "[BEDAQUILINE]", "values": [{"measurement": "inhibition", "setting": "[1]", "result": 35, "unit": "%"}, {"measurement": "inhibition", "setting": "[2]", "result": "inactive"}, {"measurement": "IC50", "setting": "[3]", "result": 10, "unit": "nM"}, {"measurement": "inhibition", "setting": "[4]", "result": "inactive"}, {"measurement": "inhibition", "setting": "[5]", "result": "> 90", "unit": "%"}, {"measurement": "inhibition", "setting": "[6]", "result": "inactive"}, {"measurement": "IC50", "setting": "[7]", "result": 10, "unit": "nM"}, {"measurement": "inhibition", "setting": "[8]", "result": "> 90", "unit": "%"}, {"measurement": "MIC", "setting": "[9]", "result": 0.015, "unit": "µM"}, {"measurement": "inhibition", "setting": "[10]", "result": "> 50", "unit": "%"}, {"measurement": "IC50", "setting": "[11]", "result": "> 200000", "unit": "nM"}, {"measurement": "MIC", "setting": "[12]", "result": 0.03, "unit": "µM"}, {"measurement": "inhibition", "setting": "[13]", "result": "> 80", "unit": "%"}]}]}
